Reference: ChEMBL document CHEMBL1144491, “Synthesis and characterization of styrylchromone derivatives as beta-amyloid imaging agents” (Bioorg Med Chem, 2007)

What was measured:
[1] = Partition coefficient, log P at pH 7.4; assay type: physicochemical; conditions: octanol/water
In short: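 HPLC-purified radioiodinated tracer partitioned between 3 mL 1-octanol and 3 mL 0.1 M phosphate buffer pH 7.4. Vortexed 3 min at room temperature, then centrifuged 5 min. 0.5 mL samples from each layer well-counted. Ratio taken of octanol to buffer cpm/0.5 mL. Octanol layer re-partitioned until values were consistent. Done in triplicate and repeated three times.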

Blood [2] = assay: Biodistribution in ddY mouse blood assessed as radioactivity at 0.5 uCi, iv after 2 mins; assay type: ADME, organism-based; conditions: in vivo
In short: (§1)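 Normal mice given no-carrier-added 125I-labelled tracer (HPLC-purified) by intravenous injection, then sampled at 2, 10, 30 and 60 min. Radioactivity expressed as % injected dose per gram of tissue, and per whole organ for stomach. Values are mean (SD) of 3–5 animals per time point.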

Blood [3] = assay: Biodistribution in ddY mouse blood assessed as radioactivity at 0.5 uCi, iv after 10 mins; assay type: ADME, organism-based; conditions: in vivo; in short: as §1
Blood [4] = assay: Biodistribution in ddY mouse blood assessed as radioactivity at 0.5 uCi, iv after30 mins; assay type: ADME, organism-based; conditions: in vivo, 0.5 h; in short: as §1
Blood [5] = assay: Biodistribution in ddY mouse blood assessed as radioactivity at 0.5 uCi, iv after 60 mins; assay type: ADME, organism-based; conditions: in vivo, 1 h; in short: as §1
Liver [6] = assay: Biodistribution in ddY mouse liver assessed as radioactivity at 0.5 uCi, iv after 2 mins; assay type: ADME, organism-based; conditions: in vivo; in short: as §1
Liver [7] = assay: Biodistribution in ddY mouse liver assessed as radioactivity at 0.5 uCi, iv after 10 mins; assay type: ADME, organism-based; conditions: in vivo; in short: as §1
Liver [8] = assay: Biodistribution in ddY mouse liver assessed as radioactivity at 0.5 uCi, iv after 30 mins; assay type: ADME, organism-based; conditions: in vivo, 0.5 h; in short: as §1
Liver [9] = assay: Biodistribution in ddY mouse liver assessed as radioactivity at 0.5 uCi, iv after 60 mins; assay type: ADME, organism-based; conditions: in vivo, 1 h; in short: as §1
Kidney [10] = assay: Biodistribution in ddY mouse kidney assessed as radioactivity at 0.5 uCi, iv after 2 mins; assay type: ADME, organism-based; conditions: in vivo; in short: as §1
Kidney [11] = assay: Biodistribution in ddY mouse kidney assessed as radioactivity at 0.5 uCi, iv after 10 mins; assay type: ADME, organism-based; conditions: in vivo; in short: as §1
Kidney [12] = assay: Biodistribution in ddY mouse kidney assessed as radioactivity at 0.5 uCi, iv after 30 mins; assay type: ADME, organism-based; conditions: in vivo, 0.5 h; in short: as §1
Kidney [13] = assay: Biodistribution in ddY mouse kidney assessed as radioactivity at 0.5 uCi, iv after 60 mins; assay type: ADME, organism-based; conditions: in vivo, 1 h; in short: as §1
Intestine [14] = assay: Biodistribution in ddY mouse intestine assessed as radioactivity at 0.5 uCi, iv after 2 mins; assay type: ADME, organism-based; conditions: in vivo; in short: as §1
Intestine [15] = assay: Biodistribution in ddY mouse intestine assessed as radioactivity at 0.5 uCi, iv after10 mins; assay type: ADME, organism-based; conditions: in vivo, 10 min; in short: as §1
Intestine [16] = assay: Biodistribution in ddY mouse intestine assessed as radioactivity at 0.5 uCi, iv after 30 mins; assay type: ADME, organism-based; conditions: in vivo, 0.5 h; in short: as §1
Intestine [17] = assay: Biodistribution in ddY mouse intestine assessed as radioactivity at 0.5 uCi, iv after 60 mins; assay type: ADME, organism-based; conditions: in vivo, 1 h; in short: as §1
Spleen [18] = assay: Biodistribution in ddY mouse spleen assessed as radioactivity at 0.5 uCi, iv after 2 mins; assay type: ADME, organism-based; conditions: in vivo; in short: as §1
Spleen [19] = assay: Biodistribution in ddY mouse spleen assessed as radioactivity at 0.5 uCi, iv after 10 mins; assay type: ADME, organism-based; conditions: in vivo; in short: as §1
Spleen [20] = assay: Biodistribution in ddY mouse spleen assessed as radioactivity at 0.5 uCi, iv after 30 mins; assay type: ADME, organism-based; conditions: in vivo, 0.5 h; in short: as §1
Spleen [21] = assay: Biodistribution in ddY mouse spleen assessed as radioactivity at 0.5 uCi, iv after 60 mins; assay type: ADME, organism-based; conditions: in vivo, 1 h; in short: as §1
Pancreas [22] = assay: Biodistribution in ddY mouse pancreas assessed as radioactivity at 0.5 uCi, iv after 2 mins; assay type: ADME, organism-based; conditions: in vivo; in short: as §1
Pancreas [23] = assay: Biodistribution in ddY mouse pancreas assessed as radioactivity at 0.5 uCi, iv after 10 mins; assay type: ADME, organism-based; conditions: in vivo; in short: as §1
Pancreas [24] = assay: Biodistribution in iv dosed ddY mouse pancreas assessed as radioactivity after 30 mins; assay type: ADME, organism-based; conditions: in vivo, 0.5 h; in short: as §1
Pancreas [25] = assay: Biodistribution in ddY mouse pancreas assessed as radioactivity at 0.5 uCi, iv after 60 mins; assay type: ADME, organism-based; conditions: in vivo, 1 h; in short: as §1
Heart [26] = assay: Biodistribution in ddY mouse heart assessed as radioactivity at 0.5 uCi, iv after 2 mins; assay type: ADME, organism-based; conditions: in vivo; in short: as §1
Heart [27] = assay: Biodistribution in ddY mouse heart assessed as radioactivity at 0.5 uCi, iv after 10 mins; assay type: ADME, organism-based; conditions: in vivo; in short: as §1
Heart [28] = assay: Biodistribution in ddY mouse heart assessed as radioactivity at 0.5 uCi, iv after 30 mins; assay type: ADME, organism-based; conditions: in vivo, 0.5 h; in short: as §1
Heart [29] = assay: Biodistribution in ddY mouse heart assessed as radioactivity at 0.5 uCi, iv after 60 mins; assay type: ADME, organism-based; conditions: in vivo, 1 h; in short: as §1
Stomach [30] = assay: Biodistribution in ddY mouse stomach assessed as radioactivity at 0.5 uCi, iv after 2 mins; assay type: ADME, organism-based; conditions: in vivo; in short: as §1
Stomach [31] = assay: Biodistribution in ddY mouse stomach assessed as radioactivity at 0.5 uCi, iv after10 mins; assay type: ADME, organism-based; conditions: in vivo, 10 min; in short: as §1
Stomach [32] = assay: Biodistribution in ddY mouse stomach assessed as radioactivity at 0.5 uCi, iv after 30 mins; assay type: ADME, organism-based; conditions: in vivo, 0.5 h; in short: as §1
Stomach [33] = assay: Biodistribution in ddY mouse stomach assessed as radioactivity at 0.5 uCi, iv after 60 mins; assay type: ADME, organism-based; conditions: in vivo, 1 h; in short: as §1
Brain [34] = assay: Biodistribution in ddY mouse brain assessed as radioactivity at 0.5 uCi, iv after 2 mins; assay type: ADME, organism-based; conditions: in vivo; in short: as §1
Brain [35] = assay: Biodistribution in ddY mouse brain assessed as radioactivity at 0.5 uCi, iv after 10 mins; assay type: ADME, organism-based; conditions: in vivo; in short: as §1
Brain [36] = assay: Biodistribution in ddY mouse brain assessed as radioactivity at 0.5 uCi, iv after 30 mins; assay type: ADME, organism-based; conditions: in vivo, 0.5 h; in short: as §1
Brain [37] = assay: Biodistribution in ddY mouse brain assessed as radioactivity at 0.5 uCi, iv after 60 mins; assay type: ADME, organism-based; conditions: in vivo; in short: as §1
[38] = Binding affinity at amyloid peptide plaques; design: species or system Homo sapiens
In short: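 Saturation binding to synthetic Aβ(1–40) aggregates (57 nM final), pre-aggregated at 0.5 mg/mL in pH 7.4 10 mM sodium phosphate/1 mM EDTA, 37 °C, 42 h with shaking. Radioiodinated ligand 1–125 nM final (made by mixing with cold compound), in 10% ethanol, 3 h at room temperature. Filtered on GF/B, bound 125I gamma-counted. Nonspecific binding defined with 1 µM cold ligand. Kd by Scatchard analysis.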

| logD [1] | Drug uptake (Blood [2]) | Drug uptake (Blood [3]) | Drug uptake (Blood [4]) | Drug uptake (Liver [6]) | Drug uptake (Liver [7]) | Drug uptake (Liver [8]) | Drug uptake (Kidney [10]) | Drug uptake (Kidney [11]) | Drug uptake (Kidney [12]) | Drug uptake (Intestine [14]) | Drug uptake (Intestine [15]) | Drug uptake (Intestine [16]) | Drug uptake (Spleen [18]) | Drug uptake (Spleen [19]) | Drug uptake (Spleen [20]) | Drug uptake (Pancreas [22]) | Drug uptake (Pancreas [23]) | Drug uptake (Pancreas [24]) | Drug uptake (Brain [34]) | Compound | also measured |
| --- | --- | --- | --- | --- | --- | --- | --- | --- | --- | --- | --- | --- | --- | --- | --- | --- | --- | --- | --- | --- | --- |
| 2.15 | 3.21 % ID/g | 2.44 % ID/g | 2.19 % ID/g | 14.55 % ID/g | 14.41 % ID/g | 11.13 % ID/g | 10.41 % ID/g | 7.05 % ID/g | 5.48 % ID/g | 2.59 % ID/g | 8.55 % ID/g | 16.72 % ID/g | 3.88 % ID/g | 4.42 % ID/g | 2.66 % ID/g | 4.92 % ID/g | 3.56 % ID/g | 2.25 % ID/g | 2.84 % ID/g | CNc1ccc(/C=C/c2cc(=O)c3cc([125I])ccc3o2)cc1 | Drug uptake (Blood [5]): 1.79 % ID/g; Drug uptake (Liver [9]): 7.82 % ID/g; Drug uptake (Kidney [13]): 3.52 % ID/g; Drug uptake (Intestine [17]): 19.16 % ID/g; Drug uptake (Spleen [21]): 1.51 % ID/g; Drug uptake (Pancreas [25]): 1.32 % ID/g; Drug uptake (Heart [26]): 6.92 % ID/g; Drug uptake (Heart [27]): 3.31 % ID/g; Drug uptake (Heart [28]): 2.09 % ID/g; Drug uptake (Heart [29]): 1.47 % ID/g; Drug uptake (Stomach [30]): 1 %ID; Drug uptake (Stomach [31]): 1.89 %ID; Drug uptake (Stomach [32]): 2.01 %ID; Drug uptake (Stomach [33]): 1.9 %ID; Drug uptake (Brain [35]): 2.96 % ID/g; Drug uptake (Brain [36]): 1.86 % ID/g; Drug uptake (Brain [37]; 1 h): 0.99 % ID/g; Kd [38]: 0.0175 µM |
| 1.65 | 2.34 % ID/g | 2.44 % ID/g | 2.56 % ID/g | 13.23 % ID/g | 14.49 % ID/g | 10.27 % ID/g | 11.94 % ID/g | 6.99 % ID/g | 4.91 % ID/g | 2.84 % ID/g | 5.51 % ID/g | 11.71 % ID/g | 4.23 % ID/g | 3.64 % ID/g | 2.92 % ID/g | 6.58 % ID/g | 5.18 % ID/g | 3.07 % ID/g | 4.88 % ID/g | Nc1ccc(/C=C/c2cc(=O)c3cc([125I])ccc3o2)cc1 | Drug uptake (Blood [5]): 2.27 % ID/g; Drug uptake (Liver [9]): 8.16 % ID/g; Drug uptake (Kidney [13]): 3.76 % ID/g; Drug uptake (Intestine [17]): 16.08 % ID/g; Drug uptake (Spleen [21]): 2.16 % ID/g; Drug uptake (Pancreas [25]): 1.11 % ID/g; Drug uptake (Heart [26]): 8.4 % ID/g; Drug uptake (Heart [27]): 3.78 % ID/g; Drug uptake (Heart [28]): 2.43 % ID/g; Drug uptake (Heart [29]): 1.64 % ID/g; Drug uptake (Stomach [30]): 1.24 %ID; Drug uptake (Stomach [31]): 1.81 %ID; Drug uptake (Stomach [32]): 2.17 %ID; Drug uptake (Stomach [33]): 3.29 %ID; Drug uptake (Brain [35]): 4.4 % ID/g; Drug uptake (Brain [36]): 2.78 % ID/g; Drug uptake (Brain [37]; 1 h): 1.62 % ID/g; Kd [38]: 0.032 µM |
|  |  |  |  |  |  |  |  |  |  |  |  |  |  |  |  |  |  |  | 2.88% | CN(C)c1ccc(-c2cn3cc([125I])ccc3n2)cc1 | Drug uptake (Brain [37]; 30 min, in the assay text read “after 30 mins” for “after 60 mins”): 0.26 % ID/g; Ki [38]: […] |
| 2.65 | 2.62 % ID/g | 1.44 % ID/g | 1.13 % ID/g | 11.17 % ID/g | 10.15 % ID/g | 7.72 % ID/g | 6.7 % ID/g | 4.51 % ID/g | 3.69 % ID/g | 1.45 % ID/g | 4.95 % ID/g | 12.68 % ID/g | 2.43 % ID/g | 2.01 % ID/g | 1.38 % ID/g | 3.02 % ID/g | 2.73 % ID/g | 1.34 % ID/g | 1.14 % ID/g | CN(C)c1ccc(/C=C/c2cc(=O)c3cc([125I])ccc3o2)cc1 | Drug uptake (Heart [26]): 6.25 % ID/g; Drug uptake (Heart [27]): 1.75 % ID/g; Drug uptake (Heart [28]): 1.27 % ID/g; Drug uptake (Stomach [30]): 0.7 %ID; Drug uptake (Stomach [31]): 1.14 %ID; Drug uptake (Stomach [32]): 1.23 %ID; Drug uptake (Brain [35]): 1.76 % ID/g; Drug uptake (Brain [36]): 1.37 % ID/g; Kd [38]: 0.0087 µM |
